Assay results taken from ChEMBL document CHEMBL1156820, “Novel highly potent and selective sigma 1 receptor antagonists related to spipethiane” (J Med Chem, 2010).
Active and inactive are the calls of the source.

Tests used:
[1] = Displacement of [3H]DTG from sigma2 receptor in rat cerebral cortex cell membrane; format: cell membranes
Summary of the method: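 Rat cerebral cortex membranes (100-200 μg protein) incubated with [3H]DTG (5 nM) and 300 nM (+)-pentazocine to mask σ1 sites, across a range of test concentrations, 2 h at 22 °C in 5 mM Tris/HCl pH 7.4. Nonspecific binding defined with 10 μM haloperidol. GF/B filtration, scintillation counting. Triplicates; Ki from two to three experiments.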

MCF7 [2] = assay: Growth inhibition of human MCF7 cells at 10 uM after 48 hrs by SRB assay; format: functional, cell-based
Summary of the method: (§1)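 MCF-7 or MCF-7/ADR cells seeded at 1 × 10⁴/well, dosed after 24 h with 10 μM compound for 48 h at 37 °C, 5% CO2. Fixed with cold TCA, stained with 0.4% SRB in 1% acetic acid, dye solubilized in 10 mM Tris, absorbance read at 520 nm. Percent inhibition given as mean ± SEM of three experiments.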

[3] = biological target: Sigma non-opioid intracellular receptor 1 (Homo sapiens, UniProt Q99720); assay: Displacement of [3H](+)-pentazocine from sigma1 receptor in human Jurkat cell membrane; format: cell membranes
Sequence of Sigma non-opioid intracellular receptor 1 (Q99720 whole entry): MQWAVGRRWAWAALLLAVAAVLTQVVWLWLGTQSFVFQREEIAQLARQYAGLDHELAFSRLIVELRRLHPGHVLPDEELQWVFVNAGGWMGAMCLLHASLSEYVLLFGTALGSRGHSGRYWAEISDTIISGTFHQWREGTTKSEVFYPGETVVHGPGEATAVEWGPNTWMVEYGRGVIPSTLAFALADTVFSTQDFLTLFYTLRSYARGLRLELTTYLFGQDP

[4] = Antagonist activity at sigma2 receptor in guinea pig ileum longitudinal muscle assessed as inhibition of 5-HT-induced contractions; format: functional, tissue-based; details: Cavia porcellus
Summary of the method: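 Longitudinal muscle/myenteric plexus ileum segments from male guinea pigs (300-400 g), 1 g tension, Tyrode's at 37 °C gassed with 95% O2/5% CO2, 1 μM ketanserin present throughout. After 90 min equilibration, three noncumulative 5-HT concentration-response curves; the second is run with test compound. 5-HT contact 1 min, 20 min washes between doses; peak isotonic contraction recorded.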

NCI/ADR-RES [5] = assay: Growth inhibition of human MCF7/ADR cells highly expressing sigma1 receptor at 10 uM after 48 hrs by SRB assay; format: functional, cell-based; summary of the method: as §1
[6] = Selectivity for human sigma1 receptor over rat sigma2 receptor
Summary of the method: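 Selectivity ratio is the antilog of pKi(σ1) minus pKi(σ2). σ1 binding: Jurkat membranes with [3H](+)-pentazocine (8 nM). σ2 binding: rat cortex membranes with [3H]DTG (5 nM) plus 300 nM (+)-pentazocine. Both run 2 h at 22 °C in 5 mM Tris/HCl pH 7.4, nonspecific binding with 10 μM haloperidol.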

[7] = Cell cycle arrest in human MCF7/ADR cells highly expressing sigma1 receptor assessed as accumulation at G2/M phase at 10 uM after 48 hrs by propidium iodide staining based flow cytometry relative to control; format: functional; details: NCI/ADR-RES
Summary of the method: (§2)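 MCF-7 or MCF-7/ADR cells (3 × 10⁵/mL) held 48 h at 37 °C, 5% CO2 with 10 μM compound. Fixed in cold 70% ethanol for 15 min on ice, then stained 40 min at 37 °C with PI (50 μg/mL) plus RNase A (0.1 mg/mL) and 0.05% Triton X-100. Flow cytometry over 10000 events; one of three experiments shown.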

[8] = Cell cycle arrest in human MCF7/ADR cells highly expressing sigma1 receptor assessed as accumulation at G0/G1 phase at 10 uM after 48 hrs by propidium iodide staining based flow cytometry relative to control; format: functional; details: NCI/ADR-RES; summary of the method: as §2
[9] = Cell cycle arrest in human MCF7/ADR cells highly expressing sigma1 receptor assessed as accumulation at S phase at 10 uM after 48 hrs by propidium iodide staining based flow cytometry relative to control; format: functional; details: NCI/ADR-RES; summary of the method: as §2
MCF7 [10] = assay: Cell cycle arrest in human MCF7 cells assessed as accumulation at G0/G1 phase at 10 uM after 48 hrs by propidium iodide staining based flow cytometry relative to control; format: functional; summary of the method: as §2
MCF7 [11] = assay: Induction of apoptosis in human MCF7 cells at 10 uM after 48 hrs by Annexin V staining based flow cytometry relative to control; format: functional
Summary of the method: (§3)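 MCF-7 or MCF-7/ADR cells (3 × 10⁵/mL) exposed to 10 μM compound for 48 h at 37 °C, 5% CO2. Stained with Annexin V-FITC (1:40) for 10 min at room temperature in binding buffer (10 mM Hepes pH 7.4, 140 mM NaCl, 2.5 mM CaCl2), then read by FACS. Reported as % Annexin V+ cells, mean ± SEM of three experiments.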

MCF7 [12] = assay: Cell cycle arrest in human MCF7 cells assessed as accumulation at S phase at 10 uM after 48 hrs by propidium iodide staining based flow cytometry relative to control; format: functional; summary of the method: as §2
NCI/ADR-RES [13] = assay: Induction of apoptosis in human MCF7/ADR cells highly expressing sigma1 receptor at 10 uM after 48 hrs by Annexin V staining based flow cytometry relative to control; format: functional; summary of the method: as §3
MCF7 [14] = assay: Cell cycle arrest in human MCF7 cells assessed as accumulation at G2/M phase at 10 uM after 48 hrs by propidium iodide staining based flow cytometry relative to control; format: functional; summary of the method: as §2
[15] = Growth inhibition of human MCF7/ADR cells highly expressing sigma1 receptor after 48 hrs by SRB assay; format: functional; details: NCI/ADR-RES
Summary of the method: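 Cells seeded at 1 × 10⁴/well; after 24 h, compound (10 nM-10 μM) added in quadruplicate for 48 h at 37 °C, 5% CO2, with a time-zero plate read. TCA fixation, 0.4% SRB stain, absorbance at 520 nm. GI50 is the concentration halving net protein increase, interpolated from % growth versus log concentration; mean of triplicates.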

Mus musculus [16] = assay: Analgesic effect in CD1 mouse at 1 mg/kg, sc by radiant heat tail flick test; format: functional, organism-based; set-up: dose 1 mg/kg
Summary of the method: (§4)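 Male CD-1 mice, 25-35 g. Radiant heat tail flick, IR source aimed at the lower third of the tail. Basal latency (2-3 s) is the mean of two trials 30 min apart. Drug 1 mg/kg sc or vehicle (DMSO 1%) given 30 min before morphine 5.0 mg/kg sc or saline. Read at 30, 60, 90 and 120 min after morphine; cutoff 12 s. Reported as %MPE, mean ± SEM, n=8; ANOVA with Student-Newman-Keuls.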

Mus musculus [17] = assay: Increase in morphine-induced analgesia in CD1 mouse at 1 mg/kg, sc administered 30 mins before morphine challenge measured after 60 to 120 mins post morphine challenge by radiant heat tail flick test; format: functional, organism-based; set-up: dose 1 mg/kg; summary of the method: as §4

Row | SMILES | Ki [3] | IC50 [4] | Ki selectivity ratio (sigma2/sigma1) [6] | pKi [1] | Activity (MCF7 [2]) | Activity (NCI/ADR-RES [5]) | further results
1 | O=C1CC(C2CCN(Cc3ccccc3)CC2)Oc2ccccc21 (racemic) |  |  | 2630 | 6.76 | inactive | Active | Activity [7]: 23.3%; Activity [8]: 62.7%; Activity [9]: 14%
2 | c1ccc(CN2CCC(C3CCc4ccccc4S3)CC2)cc1 (racemic) | 0.0575 nM | 8400 nM | 1000 | 7.24 | inactive | Active | 
3 | O=C1CC2(CCN(Cc3ccccc3)CC2)Oc2ccccc21 | 0.209 nM | 7200 nM | 1440 | 6.52 | inactive | Active | GI50 [15]: 10000 nM
4 | O=C1CC(C2CCN(Cc3ccccc3)CC2)Sc2ccccc21 (racemic) |  |  |  | 5.81 | inactive | Active | Activity [7]: 24.4%; Activity (Mus musculus [16]): inactive; Activity [8]: 61.5%; Activity [9]: 13.9%; Activity (Mus musculus [17]): Active
5 | O=C(CCCN1CCC(O)(c2ccc(Cl)cc2)CC1)c1ccc(F)cc1 [HALOPERIDOL] |  |  |  | 6.95 |  |  | 

The next lines start with results.

Row | Ki [3] | IC50 [4] | Ki selectivity ratio (sigma2/sigma1) [6] | SMILES | pKi [1] | Activity (MCF7 [2]) | Activity (NCI/ADR-RES [5]) | further results
6 | 0.0891 nM | > 10000 nM | 2510 | c1ccc(CN2CCC3(CC2)OCc2ccccc2S3)cc1 | 6.65 | inactive | Active | 
7 | 0.589 nM | 6300 nM | 676 | c1ccc(CN2CCC3(CCc4ccccc4S3)CC2)cc1 [SPIPETHIANE] | 6.4 | inactive | Active | Activity [7]: 24.8%; Activity (MCF7 [10]): 73%; Activity (MCF7 [11]): 2.7%; Activity (MCF7 [12]): 10%; Activity [8]: 55.1%; Activity [9]: 20.1%; Activity (NCI/ADR-RES [13]): 5.4%; Activity (MCF7 [14]): 17%
8 | 0.0977 nM | 3900 nM | 2340 | c1ccc(CN2CCC3(CC2)OCc2ccccc2O3)cc1 | 6.64 | inactive | Active | 
9 | 0.437 nM | > 10000 nM | 32 | c1ccc(CN2CCC3(CCc4ccccc4C3)CC2)cc1 | 7.85 |  |  | 
10 |  |  | 36 | c1ccc(CN2CCC3(CCc4ccccc4O3)CC2)cc1 | 7.66 |  |  | pKi ([3]; jurkat): 9.21
11 |  |  | 76 | O=C1CC(C2CCN(CCc3ccccc3)CC2)Oc2ccccc21 (racemic) | 8.08 | inactive | Active | 
